The list is not random: actives were taken first. Their share in the collection is about 5.2%.
ALR H2O2 inh: inhibitors of human ALR sulfhydryl oxidase, primary screen, biochemical, H2O2 detection, HRP-luminol luminescence, single point; FAD-linked sulfhydryl oxidase ALR (Homo sapiens), P55789; purified ALR, DTT oxidation; inhibition, % (no concentration beside the values); 290,000 compounds, 3.8% hits; AID 485317, 2010;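 active = mean replicate inhibition above about 79%, with every replicate also reaching it, limit read from the data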
Target sequence (P55789 whole entry, looked up): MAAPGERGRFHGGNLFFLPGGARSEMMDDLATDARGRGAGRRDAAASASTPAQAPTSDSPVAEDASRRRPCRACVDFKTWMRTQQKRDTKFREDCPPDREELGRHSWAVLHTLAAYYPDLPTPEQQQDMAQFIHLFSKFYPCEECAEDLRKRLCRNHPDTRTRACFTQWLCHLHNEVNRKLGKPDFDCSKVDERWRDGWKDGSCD
NS3 helicase inh: inhibitors of HCV NS3 helicase, primary screen, biochemical, Cy5 molecular beacon fluorescence. inhibition, % at 10.9 µM. AID 1800, 2009. 290,000 compounds, 0.56% hits. NS3 helicase DNA unwinding. Hepatitis C virus NS3 helicase;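 active = inhibition above the mean of all tested compounds plus 3 SD, set per campaign, cut at about 35% in these data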
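assay system = NS3 helicase fragment of HCV | buffer or medium = MOPS pH 6.5, MgCl2, DTT, Tween20, BSA | timing = 60 min unwinding reaction at 25 °C after ATP addition | signal = Cy5 beacon fluorescence read at start and 1 h | read-out basis = % inhibition of unwinding | control set = low DMSO, high thioflavine S at 110 µM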
EBNA-1 inhibitor: EBNA-1 DNA-binding inhibitors, primary screen, biochemical, fluorescence polarization. inhibition, % at 14.8 µM. 300,000 compounds, 0.34% hits. AID 1950, 2009; in the data active = inhibition above about 28%
ZTA DNA inh: blocks Epstein-Barr virus ZTA, an EBNA-1 counter-screen; inhibition, % at 11 µM; ZTA-DNA binding, fluorescence polarization; AID 2234; 320,000 compounds, 0.15% hits; in the data active = inhibition above about 33%
Target sequence (P03206 whole entry, looked up): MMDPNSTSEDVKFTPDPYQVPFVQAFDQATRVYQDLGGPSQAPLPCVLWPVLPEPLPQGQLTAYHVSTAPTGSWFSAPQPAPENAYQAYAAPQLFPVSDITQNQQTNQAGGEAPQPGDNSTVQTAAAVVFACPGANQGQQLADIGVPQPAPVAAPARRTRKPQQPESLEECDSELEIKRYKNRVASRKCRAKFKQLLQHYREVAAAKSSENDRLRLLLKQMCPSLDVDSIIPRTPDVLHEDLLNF
PfM18AAP inh: PfM18AAP inhibitors, malaria aminopeptidase, primary screen, biochemical, QFRET, recombinant enzyme; M18 aspartyl aminopeptidase (Plasmodium falciparum 3D7); 290,000 compounds, 1.2% hits; inhibition, % at 7.35 µM; AID 1822, 2009; H-Glu-NHMec fluorogenic cleavage;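 active = inhibition above the campaign mean inhibition over all tested compounds plus 3 SD, cut at about 28% in these data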
core dimer inh: inhibitors of HCV core protein dimerization, primary screen, biochemical, TR-FRET, high-throughput; 300,000 compounds, 0.33% hits; TR-FRET GST/Flag-core106 dimerization, 1536-well; AID 1899, 2009; inhibition, % at 5 µM;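 active = inhibition above the mean of all tested compounds plus 3 SD, set per screening campaign, cut at about 45% in these data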
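System – GST-tagged and Flag-tagged HCV core protein residues 1-106 · Repeats – one well for each compound · Technique – TR-FRET 671 and 617 nm emission · Doses – one concentration, 5 µM, in 0.5% DMSO · Times – 4 h, 22.5 °C incubation · Also added – Eu donor and XL665 acceptor anti-tag antibodies · Measure – percent inhibition of core106 dimerization signal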
A number is an active result; n = inactive; u = inconclusive; x = no result shown.

SMILES	ALR H2O2 inh	NS3 helicase inh	EBNA-1 inhibitor	ZTA DNA inh	PfM18AAP inh	core dimer inh
CN(CC(=O)N1CCOCC1)C(=O)CSc1nc2ccccc2s1	n	n	n	n	n	n
CCOc1ccc(C(=O)CCC(=O)N(CC)CC(=O)NCc2cccs2)cc1	n	x	n	n	x	n
C#CCOCCOCCOCCNc1nc(N2CCN(C(=O)CCCCCCCCCCNC(=O)[C@H](CCCCN)n3cc(CCCC(=O)O)nn3)CC2)nc(N2CCN(C(=O)CCCCCCCCCCNC(=O)[C@H](CCCCN)n3cc(CCCC(=O)O)nn3)CC2)n1	n	x	n	n	x	n
CC(C)c1ccccc1NC(=O)CSc1n[nH]c(=O)n1C1CC1	n	x	x	n	x	x
Cc1cc(C(=O)NNc2c(Cl)cccc2Cl)no1	n	n	n	n	n	n
CCN(CC)CCCn1c2c(c(SCC(=O)Nc3ccc(C)c(F)c3)nc1=O)CCC2	97	x	n	n	x	n
Cc1ccc(C2c3[nH]c4ccccc4c3C[C@H]3C(=O)N(c4ccccc4C(=O)N4CCC[C@@H]4C(=O)O)C(=O)N23)cc1 (stereo not given in full)	98	n	n	n	n	n
CCc1cccc(OCC(=O)Nc2ccc(S(=O)(=O)Nc3onc(C)c3C)cc2)c1	95	n	n	n	n	n
Cc1ccc(NC(=O)CSc2nc(=O)n(CCN(C)C)c3c2CCCC3)cc1Cl	98	x	n	n	x	n
Cc1oc(-c2ccc(Cl)cc2)nc1CS(=O)CC(=O)NC1CCCCCC1 (stereo not given)	n	n	n	n	n	n
CCN(Cc1ccccc1)C(=O)CS(=O)(=O)c1ccccc1	x	n	n	n	n	n
CCN1C(=O)[C@H]2[C@@H](c3ccc(-c4ccc(C(C)=O)cc4)c(OC)c3)N[C@@](Cc3ccccc3)(C(=O)OC)[C@H]2C1=O	n	x	n	n	x	n
CC1(C)CC(=O)C(=Cc2cn(CCC#N)nc2-c2ccc(F)cc2)C(=O)C1	95	n	n	n	n	n
Cc1oc2cc3oc(=O)c(CCC(=O)NCc4ccccn4)c(C)c3cc2c1C	n	n	n	n	n	n
C=C(C)CNC(=S)N/N=C/c1ccc(N2CCOCC2)cc1	u	n	n	n	n	n
O=C(COc1ccc(-c2nnco2)cc1)Nc1ccc(C(F)(F)F)cc1	n	x	n	n	x	n
Cc1ccc(-c2csc(NC(=O)CSc3nc(C)cc(=O)[nH]3)n2)cc1	99	n	n	n	n	n
CC(=O)Nc1ccc(S(=O)(=O)N(C)CC(=O)Nc2ccccc2N2CCCC2)cc1	99	x	n	n	x	n
Fc1ccc(N2CCN(Cc3ccccn3)CC2)cc1	97.3	n	n	n	n	n
Cc1ccc(/C=C2\SC(=S)N(CCC(=O)NNC(=O)c3cccc(O)c3)C2=O)cc1	n	n	n	n	n	n
CC(C(=O)NCCc1ccc(Cl)cc1)n1c(=O)c2cccn2c2cccnc21 (stereo not given)	n	n	n	n	n	n
COCCNC(=S)Nc1ccc(N2CCCCC2)cc1	99	n	n	n	n	n
COc1ccc(NC(=O)c2ccco2)cc1NC(=O)c1cccc(F)c1	x	n	x	x	n	x
COc1ccccc1NS(=O)(=O)c1ccc(C)c(C(=O)N2CCN(c3ccc(O)cc3)CC2)c1	99	x	x	x	x	x
CCOC(=O)C1CCN(C(=O)CSc2c3c(nc4ccccc24)CCC3)CC1	n	n	n	n	n	n
SMILES	ALR H2O2 inh	NS3 helicase inh	EBNA-1 inhibitor	ZTA DNA inh	PfM18AAP inh	core dimer inh
COc1ccc(CC(=O)Nc2ccc(/C(C)=N\NC(=O)c3ccc(Br)o3)cc2)cc1	x	n	x	x	n	x
COCCNC(=O)CC(=O)N/N=C/c1ccc(C(=O)OC)cc1	x	n	n	n	n	n
Cc1ccc(NC(=O)CSCC(=O)Nc2ccccc2N2CCCC2)cc1	99	x	n	n	x	n
Cc1cccc(NC(=O)C2SC(=Nc3c(C)cccc3C)C(C(=O)N3CCOCC3)=C2N)c1 (stereo not given)	n	n	n	n	n	n
Cc1ccc(NC(=O)Cn2c(=O)cnc3ccccc32)cc1S(=O)(=O)N1CCOCC1	n	x	x	n	x	x
Cc1nc2c(C(=O)NCCC(C)C)c[nH]n2c(=O)c1Cl	95	n	n	n	n	n
Cc1ccc(NC(=O)CSC2=C(C#N)C(c3ccco3)CC(=O)N2)cc1 (stereo not given)	98.5	n	n	n	n	n
CCCCNC(=O)c1sc(=S)n2c1[nH]c(=O)c1ccccc12	x	n	n	n	n	n
C/C(=N\NC(=O)CC#N)C1COc2ccccc2O1 (stereo not given)	n	n	n	n	28.7	n
Cc1c(N=C/C=C2\N(C)c3ccccc3C2(C)C)c(=O)n(-c2ccccc2)n1C	93	n	n	n	n	n
O=C(CSc1nc2[nH]c(=O)cc(O)c2s1)Nc1nccs1	95	x	x	n	x	x
COc1ccc(N2CCN(S(C)(=O)=O)CC2)cc1	n	n	n	n	n	n
Cc1cccc2c(C(=O)Nn3cnnc3)cc(-c3ccccc3Cl)nc12	n	n	n	n	45	n
Cc1ccc(CNc2ncc(-c3ccccc3)n2C)o1	98	n	n	n	n	n
O=C(Cc1coc2cc(O)ccc12)NNC(=O)c1ccc(Br)s1	99	x	x	x	x	x
CCOC(=O)c1nnc(-c2cccs2)nc1Oc1ccc(Cl)cc1	92	n	n	n	n	n
O=C(COc1ccccc1)Nc1cccc(-c2nn[nH]n2)c1	99	n	n	n	n	n
COc1ccc(C(=O)N/C(=C/c2ccco2)C(=O)NCc2ccco2)cc1	n	n	n	n	n	n
CCN(CC(=O)NCc1cccs1)C(=O)CCC(=O)c1ccc(F)cc1	n	x	n	n	x	n
O=C(O)c1cccc(NC(=O)c2cccc(S(=O)(=O)N3CCc4ccccc43)c2)c1	x	n	n	n	n	n
c1ccc(CCn2c3ccccc3c3nnc(SCc4ccc5nonc5c4)nc32)cc1	n	n	n	n	n	n
COCCN(C(=O)CSc1nc2ccccc2c(=O)n1CC(C)C)c1c(N)n(Cc2ccccc2)c(=O)[nH]c1=O	n	n	n	n	n	n
Cc1ccc2c(c1)C1C=CCC1C(C(=O)NCCCN1CCOCC1)N2 (stereo not given)	n	x	n	n	x	n
COC(=O)c1ccc(/C=C2\N=C(SC)SC2=O)cc1	99	n	n	n	n	n

Screens (PubChem)
